In ChEMBL document CHEMBL1177884, “1,2-ethane bis-1-amino-4-benzamidine is active against several brain insult and seizure challenges through anti-NMDA mechanisms targeting the 3H-TCP binding site and antioxidant action” (Eur J Med Chem, 2010):
Calls of active or inactive are those of the source.

Key:
[1] = Antioxidant activity assessed as inhibition of pyrogallol autooxidation; assay type: functional; set-up: concentration or dose not given beside the values; settings: dose or concentration not given here
Outline: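 Pyrogallol autooxidation followed at 420 nm in pH 7.4 TRIS saline (5 mM TRIS, 50 mM NaCl). Compound at 0.5 mM final, from a 50 mM DMSO stock; DMSO alone served as blank. Reaction started with 0.75 mM pyrogallol. Percent inhibition calculated from rates over the first 2 min. Mean of three separate determinations.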

[2] = tested on: Mus musculus; assay: Anticonvulsant activity in Swiss mouse assessed as inhibition of ScPTZ-induced seizures at 100 mg/kg, ip after 30 mins; assay type: functional, organism-based; set-up: dose 100 mg/kg
Outline: (§1)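 Mice dosed ip with compound in methylcellulose at 30, 100 or 300 mg/kg. MES or subcutaneous pentylenetetrazol seizure tests run 30 min and 4 h after dosing, and occasionally at 15 min and 1 h. Activity scored as the percentage of animals protected, in bands (75–100%, 50–75%, 25–50%, 0–25%, none).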

[3] = tested on: Mus musculus; assay: Anticonvulsant activity in Swiss mouse assessed as inhibition of maximal electroshock-induced seizures at 30 mg/kg, ip after 4 hrs; assay type: functional, organism-based; set-up: dose 30 mg/kg
Outline: (§2)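 Mice dosed ip with compound in methylcellulose at 30, 100 or 300 mg/kg. MES or subcutaneous pentylenetetrazol seizure tests run 30 min and 4 h after dosing, and occasionally at 15 min and 1 h.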

[4] = tested on: Mus musculus; assay: Anticonvulsant activity in Swiss mouse assessed as inhibition of maximal electroshock-induced seizures at 30 mg/kg, ip after 30 mins; assay type: functional, organism-based; set-up: dose 30 mg/kg; outline: as §2
[5] = tested on: Mus musculus; assay: Neurotoxicity in Swiss mouse assessed as inability of animal to maintain on rotarod at 100 mg, ip after 30 mins by rotarod test; assay type: toxicity, organism-based; settings: in vivo, 0.5 h
Outline: (§3)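 Minimal acute neurotoxicity assessed by rotarod: mouse placed on a 1 inch knurled rod rotating at 6 rpm, at 15 min, 30 min, 1 h or 4 h after ip dosing in methylcellulose. Scored as the percentage of animals toxic, in bands (75–100%, 50–75%, 25–50%, 0–25%, none).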

[6] = tested on: Mus musculus; assay: Anticonvulsant activity in Swiss mouse assessed as inhibition of ScPTZ-induced seizures at 100 mg/kg, ip after 4 hrs; assay type: functional, organism-based; set-up: dose 100 mg/kg; outline: as §1
[7] = tested on: Mus musculus; assay: Anticonvulsant activity in Swiss mouse assessed as inhibition of ScPTZ-induced seizures at 30 mg/kg, ip after 30 mins; assay type: functional, organism-based; set-up: dose 30 mg/kg; outline: as §2
[8] = tested on: Mus musculus; assay: Neurotoxicity in Swiss mouse assessed as inability of animal to maintain on rotarod at 30 mg/kg, ip after 4 hrs by rotarod test; assay type: toxicity, organism-based; settings: in vivo
Outline: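 Minimal acute neurotoxicity assessed by rotarod: mouse placed on a 1 inch knurled rod rotating at 6 rpm, at 15 min, 30 min, 1 h or 4 h after ip dosing in methylcellulose.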

[9] = tested on: Mus musculus; assay: Neurotoxicity in Swiss mouse assessed as inability of animal to maintain on rotarod […], ip after 4 hr by rotarod test; assay type: toxicity, organism-based; settings: in vivo; outline: as §3
[10] = tested on: Mus musculus; assay: Anticonvulsant activity in Swiss mouse assessed as inhibition of maximal electroshock-induced seizures at 100 mg/kg, ip after 4 hrs; assay type: functional, organism-based; set-up: dose 100 mg/kg; outline: as §1
[11] = tested on: Mus musculus; assay: Neurotoxicity in Swiss mouse assessed as inability of animal to maintain on rotarod at 300 mg, ip after 30 mins by rotarod test; assay type: toxicity, organism-based; settings: in vivo, 0.5 h; outline: as §3
[12] = tested on: Mus musculus; assay: Anticonvulsant activity in Swiss mouse assessed as inhibition of maximal electroshock-induced seizures at 100 mg/kg, ip after 30 mins; assay type: functional, organism-based; set-up: dose 100 mg/kg; outline: as §1
[13] = tested on: Mus musculus; assay: Anticonvulsant activity in Swiss mouse assessed as inhibition of ScPTZ-induced seizures at 30 mg/kg, ip after 4 hrs; assay type: functional, organism-based; set-up: dose 30 mg/kg; outline: as §2
[14] = tested on: Mus musculus; assay: Neurotoxicity in Swiss mouse assessed as inability of animal to maintain on rotarod […], ip after 4 hrs by rotarod test; assay type: toxicity, organism-based; settings: in vivo; outline: as §3
[15] = tested on: Mus musculus; assay: Anticonvulsant activity in Swiss mouse assessed as inhibition of maximal electroshock-induced seizures at 300 mg/kg, ip after 4 hrs; assay type: functional, organism-based; set-up: dose 300 mg/kg; outline: as §1
[16] = tested on: Mus musculus; assay: Anticonvulsant activity in Swiss mouse assessed as inhibition of maximal electroshock-induced seizures at 300 mg/kg, ip after 30 mins; assay type: functional, organism-based; set-up: dose 300 mg/kg; outline: as §1
[17] = tested on: Mus musculus; assay: Anticonvulsant activity in Swiss mouse assessed as inhibition of ScPTZ-induced seizures at 300 mg/kg, ip after 30 mins; assay type: functional; set-up: scale not given: the % may be the effect or the level left; settings: route intraperitoneal; outline: as §1
[18] = tested on: Mus musculus; assay: Anticonvulsant activity in Swiss mouse assessed as inhibition of ScPTZ-induced seizures at 300 mg/kg, ip after 4 hrs; assay type: functional, organism-based; set-up: dose 300 mg/kg; outline: as §1
[19] = tested on: Mus musculus; assay: Neurotoxicity in Swiss mouse assessed as inability of animal to maintain on rotarod […], ip after 15 mins by rotarod test; assay type: toxicity, organism-based; settings: in vivo; outline: as §3
[20] = tested on: Mus musculus; assay: Neurotoxicity in Swiss mouse assessed as inability of animal to maintain on rotarod […], ip after 1 hr by rotarod test; assay type: toxicity, organism-based; settings: in vivo; outline: as §3
[21] = tested on: Mus musculus; assay: Antinociceptive activity against thermal-stimulus induced pain reflex in OF1 mouse assessed as maximal possible effect at 60 mg/kg, ip after 45 mins by hot plate assay; settings: route intraperitoneal
[22] = tested on: Mus musculus; assay: Toxicity in OF1 mouse assessed as rectal temperature at 30 mg/kg; assay type: organism-based; set-up: dose 30 mg/kg; settings: in vivo
Outline: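 Rectal temperature measured in mice given 30 mg/kg ip, 1 hr before testing.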

[23] = tested on: Mus musculus; assay: Anticonvulsant activity against magnesium deprivation mediated audiogenic seizure in OF1 mouse assessed as duration of cunvulsions at 6 mg/kg, ip; assay type: functional; settings: route intraperitoneal
[24] = tested on: Mus musculus; assay: Anticonvulsant activity in Swiss mouse assessed as inhibition of ScPTZ-induced seizures at 100 mg/kg, ip after 15 mins; assay type: functional; set-up: scale not given: the % may be the effect or the level left; settings: route intraperitoneal; outline: as §1
[25] = tested on: Mus musculus; assay: Neuroprotective activity against ibotenate-induced focal cerebral injury in Swiss mouse assessed as reduction in size of lesions in white matter at 4 ug/kg, ip; assay type: functional; set-up: scale not given: the % may be the effect or the level left
Outline: (§4)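 Swiss mouse pups anesthetized with isoflurane, then given 10 µg ibotenate by stereotaxic injection into the right frontoparietal area as two 1 µl boluses. Compound in DMSO given ip at 4 µg/kg; controls received DMSO ip. Brains fixed 5 days later. Lesion maximal diameter in white and cortical grey matter measured on cresyl-violet-stained serial coronal sections, 15 µm thick. ANOVA with Bonferroni test.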

[26] = species: Mus musculus; assay: Anticonvulsant activity in OF1 mouse assessed as protection against NMDA-induced seizures; assay type: functional
Outline: (§5)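 Normally fed OF1 mice. Compound given ip 1 hr before ip NMDA (137 mg/kg). Protection scored as no seizures over 4 hours after NMDA and no death within 48 hours. […] At 49 mg/kg, the read-out was the NMDA seizure threshold.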

[27] = tested on: Mus musculus; assay: Anticonvulsant activity against magnesium deprivation mediated audiogenic seizure in OF1 mouse assessed as duration of recovery at 6 mg/kg, ip; assay type: functional; settings: route intraperitoneal
[28] = tested on: Mus musculus; assay: Neuroprotective activity against ibotenate-induced focal cerebral injury in Swiss mouse assessed as reduction in size of lesions in grey matter at 4 ug/kg, ip; assay type: functional; set-up: scale not given: the % may be the effect or the level left; outline: as §4
[29] = tested on: Mus musculus; assay: Anxiolytic activity against OF1 mouse assessed as increase in number of crossings of photocell activity meter at 5 mg/kg, ip administered 1 hr before testing measured for 3 mins; settings: route intraperitoneal
[30] = tested on: Mus musculus; assay: Anxiolytic activity against OF1 mouse assessed as increase in number of crossings of photocell activity meter at 30 mg/kg, ip administered 1 hr before testing measured for 3 mins; settings: route intraperitoneal
[31] = tested on: Mus musculus; assay: Antinociceptive activity against thermal-stimulus induced pain reflex in OF1 mouse assessed as maximal possible effect at 30 mg/kg, ip after 45 mins by hot plate assay; assay type: functional; settings: route intraperitoneal
Outline: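 OF1 mice given compound ip 45 min before testing, then placed on a hot plate at 55 ± 1 °C. Latency to a pain reflex (vocalization, paw lick, hindpaw flick or jump) recorded, with a 30 s cut-off. Latencies converted to % maximum possible effect. Mean ± SD, 6 treated vs 6 untreated mice per dose.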

[32] = molecular target: Glutamate NMDA receptor; assay: Displacement of [3H]TCP from NMDA receptor in rat cerebral cortex
[33] = tested on: Mus musculus; assay: Anticonvulsant activity against magnesium deprivation mediated audiogenic seizure in OF1 mouse assessed as duration of latency plus wide running period at 6 mg/kg, ip; assay type: functional; settings: route intraperitoneal
[34] = tested on: Mus musculus; assay: Anxiolytic activity against OF1 mouse assessed as increase in number of crossings of photocell activity meter at 10 mg/kg, ip administered 1 hr before testing measured for 3 mins; settings: route intraperitoneal
[35] = tested on: Mus musculus; assay: Anticonvulsant activity in OF1 mouse assessed as protection against NMDA-induced seizures at 49 mg/kg,; assay type: functional; outline: as §5
[36] = tested on: Mus musculus; assay: Anticonvulsant activity in Swiss mouse assessed as inhibition of ScPTZ-induced seizures at 100 mg/kg, ip after 1 hr; assay type: functional; set-up: scale not given: the % may be the effect or the level left; settings: route intraperitoneal; outline: as §1

Structure (SMILES): N=C(N)c1ccc(N)cc1
- inhibition [1]: < 5%

Structure (SMILES): CN(CCNc1ccc(C(=N)N)cc1)c1ccc(C(=N)N)cc1.Cl.Cl
- Activity [2]: inactive
- Activity [3]: inactive
- Activity [4]: inactive
- inhibition [1]: 17.5%
- Activity [5]: 75%
- Activity [6]: inactive
- Activity [7]: inactive
- Activity [8]: Non-toxic
- Activity [9]: Non-toxic
- Activity [10]: inactive
- Activity [11]: 75%
- Activity [12]: inactive
- Activity [13]: inactive

Structure (SMILES): CN(CCN(C)c1ccc(C(=N)N)cc1)c1ccc(C(=N)N)cc1
- Activity [2]: inactive
- Activity [3]: inactive
- Activity [4]: inactive
- inhibition [1]: 51%
- Activity [5]: 25%
- Activity [14]: Non-toxic
- Activity [6]: inactive
- Activity [7]: inactive
- Activity [15]: inactive
- Activity [16]: inactive
- Activity [8]: Non-toxic
- Activity [17]: 75%
- Activity [9]: Non-toxic
- Activity [18]: inactive
- Activity [10]: inactive
- Activity [19]: 50%
- Activity [11]: 75%
- Activity [12]: inactive
- Activity [13]: inactive
- Activity [20]: 25%

Structure (SMILES): N=C(N)c1ccc(NCCNc2ccc(C(=N)N)cc2)cc1
- Activity [2]: inactive
- Activity [21]: 70.33%
- Activity [3]: inactive
- T [22]: 35.7 °C
- Time [23]: 1.4 s
- Activity [4]: inactive
- inhibition [1]: 36.3%
- Activity [24]: 75%
- Activity [5]: 25%
- Activity [14]: 25%
- Activity [6]: inactive
- Activity [25]: 69%
- ED50 [26]: 6 mg/kg
- Activity [7]: inactive
- Activity [15]: inactive
- Activity [16]: inactive
- Time [27]: 50.3 s
- Activity [8]: Non-toxic
- Activity [28]: 49%
- Activity [17]: 75%
- Activity [29]: 103.3
- Activity [9]: Non-toxic
- Activity [18]: inactive
- Activity [10]: inactive
- Activity [19]: 50%
- Activity [11]: 75%
- Activity [12]: inactive
- Activity [13]: inactive
- Activity [20]: 75%
- Activity [30]: 13.3
- Activity [31]: 31.17%
- IC50 [32]: 1.4 µM
- Time [33]: 4.75 s
- Activity [34]: 90.5
- Activity [35]: >10%
- Activity [36]: 75%

Structure (SMILES): CCN(CCNc1ccc(C(=N)N)cc1)c1ccc(C(=N)N)cc1.Cl.Cl
- Activity [3]: inactive
- Activity [4]: inactive
- inhibition [1]: 28.8%
- Activity [5]: 75%
- Activity [8]: Non-toxic
- Activity [11]: 75%
- Activity [13]: inactive
